Source: PubChem BioAssay
MC4R ag barr – human MC4R agonism via beta-arrestin; AID 540308; 360,000 compounds, 0.98% hits; U2OS MC4R beta-arrestin complementation, luminescence; percent of melanotan II response, DMSO zero; activation, % at 8.9 µM; P32245;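 active means activation above a per-plate cutoff, the mean activation of sample wells on that plate plus 3 SD, cut at about 8% in these data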
MC4R antagonist – antagonists of human melanocortin 4 receptor (MC4R). inhibition, % at 6.5 µM. MC4R-expressing cells, MTII-stimulated cAMP, LANCE TR-FRET. 360,000 compounds, 0.48% hits. P32245;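 active means inhibition above its plate's cutoff, the mean of tested wells on that plate plus 3 SD, cut at about 29% in these data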;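 further: 0% = Melanotan II alone and 100% = Melanotan II plus saturating MCL0020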
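material = U2OS cells stably expressing human melanocortin 4 receptor (MC4R) | also added = Melanotan II challenge | dosing = single nominal compound dose of 6.5 µM | detection = TR-FRET with Eu-cAMP and labeled anti-cAMP, 671 nm | replication = singlicate | timing = compound 30 min, challenge 1 h, detection 1 h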
EP2 antag – inhibitors of human EP2 prostaglandin E2 receptor; AID 1422; P43116; inhibition, % at 25 µM; 260,000 compounds, 0.52% hits; C6 glioma cells expressing human EP2, cAMP TR-FRET; cells stimulated with saturating PGE2;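 active means percent inhibition above 40 after rounding to a whole number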;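 further: rat C6 glioma host cells with rolipram phosphodiesterase inhibitor present; the protocol text gives 20 µM as final concentration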
Target sequence (P43116 whole entry, looked up): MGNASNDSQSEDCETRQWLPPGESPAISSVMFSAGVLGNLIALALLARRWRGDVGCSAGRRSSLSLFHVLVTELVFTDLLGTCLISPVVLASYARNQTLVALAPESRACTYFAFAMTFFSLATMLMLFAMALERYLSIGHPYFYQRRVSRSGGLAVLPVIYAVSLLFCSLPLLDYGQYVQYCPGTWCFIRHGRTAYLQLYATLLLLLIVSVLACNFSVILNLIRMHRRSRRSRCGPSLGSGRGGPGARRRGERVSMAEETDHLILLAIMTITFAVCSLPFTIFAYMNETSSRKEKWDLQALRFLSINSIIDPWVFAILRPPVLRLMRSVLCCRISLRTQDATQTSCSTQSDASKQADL
T cell HTS – modulates CD8 T cell binding to vesicles; 2C CD8+ T cell-vesicle binding, flow cytometry; active compounds read low; response (vesicle binding), % at 7 µM; 330,000 compounds, 0.068% hits; AID 2052;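 active means response, share of CD8 T cells binding vesicles, and their 90th percentile fluorescence all below set limits, cut at about 80% in these data, passing the limit was not always enough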;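 further: values below 100% mean blocked vesicle binding to the CD8+ T cells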
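material = purified 2C TCR transgenic mouse naive CD8+ T cells | controls = Unloaded micro-vesicles (low), QL9 vesicles with 0.7% DMSO (high) | detection = cytometric PE anti-B7-1 and Alexa647 anti-CD8 signals after 1% paraformaldehyde fixation | incubation = binding step 1.5 h, 37 °C, antibody labelling 20 min, ice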
EP2 mod – modulates human prostaglandin E2 receptor EP2 signaling. 260,000 compounds, 0.83% hits. induction, % at 25 µM. AID 940. EP2-expressing cells, cAMP HTRF FRET, PGE2 co-stimulation. P43116;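 active means compounds whose cAMP rise, as percent of the full-agonist control response, exceeds 60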;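 further: rat C6 glioma line stably carrying human EP2 under a CMV promoter; the protocol text gives 20 µM as final concentration; 100% = response of wells given 1 µM PGE2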
Granule exo inh – blocks lytic granule exocytosis; TALL-104 LAMP-1 surface exposure, flow cytometry; cells stimulated with thapsigargin and PMA; inhibition, % at 10 µM; 360,000 compounds, 0.66% hits; AID 651702;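 active means inhibition above about 55%, limit read from the data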
* marks the source's active call; other numbers are inactive results; i = inactive; . = no result shown. Rows were chosen to be rich in hits. Some 2.6% of all compounds tested hit in one or more screens of this group.

SMILES	MC4R ag barr	MC4R antagonist	EP2 antag	T cell HTS	EP2 mod	Granule exo inh
CN1CCN/C1=C(/C(Cl)=C(Cl)Cl)[N+](=O)[O-]	-3	36*	9	642	34	4
Cc1cccc(C)c1NC(=O)Cn1nnc(-c2ccc(CN3CCC(C)CC3)cc2)n1	-1	6	7	332	24	-4
O=C(O)CCNc1ccc2c(c1)OCCO2	0	2	17	154	27	2
Cc1sc(N)c(C(=O)c2ccc(Br)cc2)c1C	.	.	14	.	71*	.
Cc1ccc(NC(=S)N(CCCN2CCCC2)Cc2cccn2Cc2ccc(Cl)cc2)cc1Cl	-1	6	21	380	-35	65*
N#C/C(=C(/O)c1ccc([N+](=O)[O-])o1)c1nc2ccccc2[nH]1	1	4	17	416	-43	37
COc1ccc(C(=O)Nc2nc(-c3cccs3)cs2)cc1	-1	-8	43*	325	-22	-1
CN1CCN(c2ccc(NC(=S)NC(=O)/C=C/c3ccco3)cc2)CC1	-3	-2	.	296	.	57*
CCOc1ccc(S(=O)(=O)Nc2ccc(F)cc2)c(C)c1C	8.8*	4	8	402	-4	2
CC1CCN(S(=O)(=O)c2ccc(C(=O)N3CCOCC3)cc2)CC1	1	-5	.	536	.	2
O=C(CCl)Nc1cc2[nH]c(=O)[nH]c2cc1Br	-1	-14	3	589	7	17
Cc1cc(C)c2cc(CN(Cc3ccco3)Cc3nnnn3C3CCCCC3)c(=O)[nH]c2c1	.	.	8	.	69*	.
Cc1ccc(-c2nnc(SCC(=O)Nc3ccc(S(=O)(=O)N4CCCCCC4)cc3)o2)cc1	9.3*	5	4	207	-11	0
Cc1ccc(Cl)c2c1NC(=O)C2=O	-2	-3	.	0.0*	.	0
COc1ccc(-n2nnnc2SCC(=O)Nc2ccc3c(c2)OCCO3)c(OC)c1	-1	14	10	173	-52	0
Cc1cc(NC(=O)CSc2nc(C(C)C)nc3sc(C)c(C)c23)no1	8.4*	-4	10	343	25	2
COc1cccc(OCc2cc(/C=N/Nc3ccc(C(=O)O)cc3)ccc2OC)c1	-1	-4	9	369	62*	0
CCCn1c(=O)c(C(=O)Nc2ccccc2C(=O)OC)c(O)c2ccccc21	3	1	6	211	63*	2
COC1=CC(=O)c2nc(Cl)ccc2C1=O	.	.	.	.	.	86*
Cn1ccnc1Sc1nc2ccccc2nc1NS(=O)(=O)c1ccccc1	-1	11	52*	416	50	-1
CCCC(c1nnnn1C(C)(C)C)N(Cc1cc2cc(C)ccc2[nH]c1=O)C1CCCCC1 (configuration not stated)	.	.	9	.	66*	.
C=CCNC(=S)N(Cc1ccccc1)Cc1ccccc1	-2	9	5	45	61*	-1
CN(Cc1ccccc1)C(=O)CC(c1ccccc1)c1cc(Cl)ccc1O (configuration not stated)	3	-1	.	.	61*	0
O=C(CN1CCN(S(=O)(=O)c2ccc(Br)cc2)CC1)N/N=C/c1ccc(Br)s1	9.0*	-5	5	215	-51	10
CC1Oc2ccccc2N(Cc2ccc(F)cc2)C1=O (configuration not stated)	-1	-1	.	204	.	5
SMILES	MC4R ag barr	MC4R antagonist	EP2 antag	T cell HTS	EP2 mod	Granule exo inh
Cc1ccc(CN(C)c2nc(-c3cccnc3)nc3ccccc23)o1	1	12	.	172	.	28
O=C(O)[C@H](Cc1ccc(O)c([N+](=O)[O-])c1)N1C(=O)c2ccccc2C1=O	.	.	51*	.	10	.
O=C1N[C@@H](Cc2ccccc2)COC(=O)[C@H](Cc2ccc(F)cc2)C/C=C\C[C@H]1CC(=O)N(CCO)Cc1ccccc1	-1	3	.	361	.	12
COc1ccc(NC(=O)c2cc(-c3cc(Cl)ccc3OC)n[nH]2)cc1OC	0	16	.	.	.	-2
Cc1cc2oc(C(=O)NCc3ccncc3)c(C)c2cc1C	-1	-13	9	388	-4	2
O=C(N/N=C/c1cccc(OC(=O)c2ccccc2Cl)c1)c1cccnc1	1	3	.	0.0*	.	7
CC(C)(C)c1cc(NCc2ccccn2)n2ncc(-c3ccccc3)c2n1	-1	9	5	i	62*	16
O=C(OCc1ccc(Cl)cc1)c1cccnc1Cl	-4	2	13	215	-34	1
COc1cc2[nH]c(=S)n(Cc3cccs3)c(=O)c2cc1OC	-1	6	7	470	-41	1
COc1cccc(/C=N/NC(=O)c2[nH]nc3c2CCc2ccccc2-3)c1	-2	-23	12	415	-61	81*
CC1CCN(C(=O)Cn2c(=O)n(CCc3ccccc3)c(=O)c3ccccc32)CC1	0	8	15	164	32	-1
C#CCOCCOCCOCCNc1nc(N2CCN(C(=O)CCCCCCCCCCNC(=O)[C@H](CO)n3cc(CCCSC)nn3)CC2)nc(N2CCN(C(=O)CCCCCCCCCCNC(=O)[C@H](CCCN=C(N)N)n3cc(C[C@@H](C)CC)nn3)CC2)n1	0	53*	.	586	.	-3
C#CCNC(=O)C1=C[C@H](c2cn(C(C)=O)c3ccccc23)C[C@H](OCc2ccc(CO)cc2)O1	0	16	9	620	-30	-4
CC1CCC2(CC1)NC(=O)N(CC(=O)Nc1ccc3c(c1)OCCCO3)C2=O (configuration not stated)	0	2	.	351	.	1
CCCOP(=O)(c1ccc(N(C)C)cc1)C(O)c1cc(OC)ccc1OC (configuration not stated)	-1	0	.	275	.	5
Cc1cc(C)c2nc(C(F)(F)F)nc(N3CC(C)OC(C)C3)c2c1 (configuration not stated)	-3	19	.	231	61*	2
NS(=O)(=O)c1ccc(CCNC(=O)c2ccc(CS(=O)(=O)c3ccc(Br)cc3)o2)cc1	-3	9	.	164	.	-2
COC(=O)C(CC(C)C)NC(=O)/C=C/c1ccccc1Cl (configuration not stated)	-2	-4	10	248	-45	-5
CC(=O)Nc1ccc(/C=C/c2nc3ccccc3o2)cc1	-1	2	.	181	.	14
c1ccc(Cn2c(-c3ccco3)nc3nc4ccccc4nc32)cc1	-3	5	17	336	62*	0
CCOC(=O)C1CCN(C(=O)C2CCN(S(=O)(=O)c3ccc4c(c3)CC(C)N4C(C)=O)CC2)CC1 (configuration not stated)	0	-1	.	120	.	-1
CC(=O)OCC1OC(COC(C)=O)(c2ccc(C)cc2)C(OC(C)=O)C1OC(C)=O (configuration not stated)	-2	4	.	.	.	-6
